The target in series [1] is Phosphatidylinositol 4,5-bisphosphate 3-kinase catalytic subunit beta isoform (Homo sapiens) (UniProt P42338). In words: Inhibition of PI3Kbeta (unknown origin) transfected in human Rh30 cells assessed as reduction in AKT phosphorylation at Thr308 residue at 10XIC50 by western blot analysis. It counts as cell-based. A digest of the protocol: (§1)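 Rh30 cells ectopically expressing membrane-anchored, N-terminally myristoylated, constitutively active p110α, β, γ or δ. Akt phosphorylation assessed by Western blot; lysates made in RIPA buffer, equal protein heated at 95 °C for 10 min in SDS loading buffer.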
In general terms: In western blotting, separated proteins are transferred to a membrane and probed.

The nature of series [2]: Inhibition of human PI3Kgamma R459Q mutant using PIP2 as substrate in presence of ATP measured after 30 mins by HTRF assay. For orientation: Time-resolved FRET reads energy transfer from a long-lived donor to a nearby acceptor.
Series [3] deals with Phosphatidylinositol 4,5-bisphosphate 3-kinase catalytic subunit delta isoform (Homo sapiens) (UniProt O00329). In words: Inhibition of PI3Kdelta (unknown origin) transfected in human Rh30 cells assessed as reduction in AKT phosphorylation at Thr308 residue at 10XIC50 by western blot analysis. The series is classed as cell-based. A digest of the protocol: as §1
The subject of a further series is SK-BR-3. In words: Antiproliferative activity against human SK-BR-3 cells assessed as reduction in cell viability after 72 hrs by sulforhodamine B assay. It counts as functional, cell-based. The settings on record: SK-BR-3, 72 h. The method, boiled down:
(§2)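 SRB assay. Exponentially growing cells seeded at 3000–5000/well, compounds added serially diluted after 24 h, cultured 72 h. Cells fixed with 10% TCA, stained with SRB, dye dissolved in 10 mM Tris-HCl, absorbance read at 560 nm. Inhibition = (ODcontrol − ODtreated)/ODcontrol × 100%. IC50 is the mean of at least three independent tests.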

The subject of the next series is BT-474. In words: Antiproliferative activity against human BT-474 cells assessed as reduction in cell viability after 72 hrs by sulforhodamine B assay. The note with it: BT-474, 72 h. The series is classed as functional, cell-based. The method, boiled down: as §2
On the technique in general: The SRB assay estimates cell density from bound dye.

A further series concerns LoVo. Kind of series: Antiproliferative activity against human LoVo cells assessed as reduction in cell viability after 72 hrs by sulforhodamine B assay. It counts as functional, cell-based. A digest of the protocol:
as §2

Series [4] can be described thus: Inhibition of human PI3K p110alpha E545K mutant/p85alpha using PIP2 as substrate incubated for 30 mins in presence of ATP by HTRF assay.
The subject of another series is SJRH30. In words: Antiproliferative activity against human Rh30 cells assessed as reduction in cell viability after 72 hrs by sulforhodamine B assay. It counts as functional, cell-based. The note with it: SJRH30, 72 h. The method, boiled down: as §2
Series [5] addresses Phosphatidylinositol 4,5-bisphosphate 3-kinase catalytic subunit gamma isoform (Homo sapiens) (UniProt P48736). In words: Inhibition of PI3Kgamma (unknown origin) transfected in human Rh30 cells assessed as reduction in AKT phosphorylation at Thr308 residue at 10XIC50 by western blot analysis. The series is classed as cell-based. The method, boiled down: as §1
Series [6] is described as follows: Toxicity in BALB/cA nude mouse xenografted with human SK-OV-3 cells assessed as changes in body weight at 5 to 20 mg/kg, po administered once a day for 21 days and measured twice per week. It counts as organism-based. The settings on record: in vivo, 504 h, dose 5-20 mg/kg/day, time 21 day. The method, boiled down:
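Female BALB/cA nude mice, 4–5 weeks old, received s.c. passaged SKOV-3 tumor fragments (1.5 mm³) in the right flank. At about 100 mm³ they were randomized to oral vehicle or compound once daily for 21 days. Body weight was measured individually twice per week.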

The nature of series [7]: Toxicity in BALB/cA nude mouse xenografted with human SK-OV-3 cells assessed as blood glucose level at 5 to 20 mg/kg, po administered once a day for 18 days by glucose meter analysis. The series is classed as organism-based. The note with it: in vivo, 432 h, dose 5-20 mg/kg/day, time 18 day. The method, boiled down:
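Female BALB/cA nude mice, 4–5 weeks old, carried s.c. SKOV-3 xenograft fragments. They were dosed orally once daily for 18 days with vehicle or compound, then fasted 6 h and given glucose orally at 2 g/kg. Blood was sampled at set times up to 2 h, and glucose was measured with a blood glucose meter.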

Calls of active or inactive are those of the source. The rule behind the calls is not given here.

Sequence of Phosphatidylinositol 4,5-bisphosphate 3-kinase catalytic subunit gamma isoform (Homo sapiens) (P48736 whole entry, looked up, canonical isoform): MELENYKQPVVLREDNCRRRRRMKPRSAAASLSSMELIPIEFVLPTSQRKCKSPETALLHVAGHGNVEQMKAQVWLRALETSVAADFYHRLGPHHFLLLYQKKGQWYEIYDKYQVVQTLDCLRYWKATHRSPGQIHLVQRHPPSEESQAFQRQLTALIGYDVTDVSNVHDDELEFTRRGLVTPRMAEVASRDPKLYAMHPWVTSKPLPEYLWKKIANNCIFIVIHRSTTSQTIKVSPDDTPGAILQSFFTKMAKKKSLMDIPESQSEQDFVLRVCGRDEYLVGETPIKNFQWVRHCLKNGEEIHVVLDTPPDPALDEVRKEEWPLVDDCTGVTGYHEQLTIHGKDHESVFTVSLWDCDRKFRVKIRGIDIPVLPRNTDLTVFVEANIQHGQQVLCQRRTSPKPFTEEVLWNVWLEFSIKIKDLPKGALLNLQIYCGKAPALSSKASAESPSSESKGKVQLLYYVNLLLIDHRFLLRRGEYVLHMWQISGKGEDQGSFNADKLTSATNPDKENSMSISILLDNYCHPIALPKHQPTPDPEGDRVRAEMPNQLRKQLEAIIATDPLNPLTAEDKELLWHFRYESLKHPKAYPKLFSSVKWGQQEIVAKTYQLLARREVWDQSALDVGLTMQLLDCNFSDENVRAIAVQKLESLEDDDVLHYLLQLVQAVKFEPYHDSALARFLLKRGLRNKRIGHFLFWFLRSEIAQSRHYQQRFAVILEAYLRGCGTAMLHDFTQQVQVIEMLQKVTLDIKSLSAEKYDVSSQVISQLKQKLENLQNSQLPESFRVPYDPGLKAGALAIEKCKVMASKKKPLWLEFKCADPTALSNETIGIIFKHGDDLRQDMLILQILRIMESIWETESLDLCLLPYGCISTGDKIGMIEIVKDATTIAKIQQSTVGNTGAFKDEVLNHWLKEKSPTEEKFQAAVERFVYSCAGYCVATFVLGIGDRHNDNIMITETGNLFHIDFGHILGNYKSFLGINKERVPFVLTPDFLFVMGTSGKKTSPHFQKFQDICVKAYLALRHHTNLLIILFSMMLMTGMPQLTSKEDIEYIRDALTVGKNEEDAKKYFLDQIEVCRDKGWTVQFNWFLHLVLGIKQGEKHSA
Sequence of Phosphatidylinositol 4,5-bisphosphate 3-kinase catalytic subunit delta isoform (Homo sapiens) (O00329 whole entry, canonical isoform): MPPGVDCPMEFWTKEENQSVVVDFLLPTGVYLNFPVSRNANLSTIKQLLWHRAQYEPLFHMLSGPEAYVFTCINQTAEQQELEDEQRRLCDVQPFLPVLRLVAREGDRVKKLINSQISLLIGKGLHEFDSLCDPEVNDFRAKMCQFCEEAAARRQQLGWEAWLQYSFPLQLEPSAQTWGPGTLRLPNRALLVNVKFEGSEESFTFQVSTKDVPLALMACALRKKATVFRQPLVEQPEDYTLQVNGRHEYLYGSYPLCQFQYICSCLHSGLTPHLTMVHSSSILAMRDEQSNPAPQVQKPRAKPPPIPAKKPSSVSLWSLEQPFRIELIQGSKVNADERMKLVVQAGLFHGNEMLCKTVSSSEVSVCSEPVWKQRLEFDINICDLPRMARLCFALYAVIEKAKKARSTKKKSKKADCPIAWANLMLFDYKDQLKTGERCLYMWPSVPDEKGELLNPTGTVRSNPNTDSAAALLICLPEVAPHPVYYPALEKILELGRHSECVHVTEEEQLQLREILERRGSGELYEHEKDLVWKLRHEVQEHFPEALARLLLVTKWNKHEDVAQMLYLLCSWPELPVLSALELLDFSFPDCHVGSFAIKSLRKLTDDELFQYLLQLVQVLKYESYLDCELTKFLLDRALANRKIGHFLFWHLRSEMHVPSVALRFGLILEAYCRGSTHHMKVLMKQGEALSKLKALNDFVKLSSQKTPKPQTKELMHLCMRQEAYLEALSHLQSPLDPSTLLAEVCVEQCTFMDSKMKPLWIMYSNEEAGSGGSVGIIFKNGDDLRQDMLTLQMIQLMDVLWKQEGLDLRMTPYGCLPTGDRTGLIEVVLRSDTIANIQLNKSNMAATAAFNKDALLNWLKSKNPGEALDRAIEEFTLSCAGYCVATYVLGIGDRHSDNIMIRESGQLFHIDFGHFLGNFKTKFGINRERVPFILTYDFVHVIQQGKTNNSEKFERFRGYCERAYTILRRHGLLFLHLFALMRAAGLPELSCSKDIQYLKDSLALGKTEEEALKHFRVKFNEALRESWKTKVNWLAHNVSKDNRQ
Sequence of Phosphatidylinositol 4,5-bisphosphate 3-kinase catalytic subunit beta isoform (Homo sapiens) (P42338 whole entry, looked up, canonical isoform): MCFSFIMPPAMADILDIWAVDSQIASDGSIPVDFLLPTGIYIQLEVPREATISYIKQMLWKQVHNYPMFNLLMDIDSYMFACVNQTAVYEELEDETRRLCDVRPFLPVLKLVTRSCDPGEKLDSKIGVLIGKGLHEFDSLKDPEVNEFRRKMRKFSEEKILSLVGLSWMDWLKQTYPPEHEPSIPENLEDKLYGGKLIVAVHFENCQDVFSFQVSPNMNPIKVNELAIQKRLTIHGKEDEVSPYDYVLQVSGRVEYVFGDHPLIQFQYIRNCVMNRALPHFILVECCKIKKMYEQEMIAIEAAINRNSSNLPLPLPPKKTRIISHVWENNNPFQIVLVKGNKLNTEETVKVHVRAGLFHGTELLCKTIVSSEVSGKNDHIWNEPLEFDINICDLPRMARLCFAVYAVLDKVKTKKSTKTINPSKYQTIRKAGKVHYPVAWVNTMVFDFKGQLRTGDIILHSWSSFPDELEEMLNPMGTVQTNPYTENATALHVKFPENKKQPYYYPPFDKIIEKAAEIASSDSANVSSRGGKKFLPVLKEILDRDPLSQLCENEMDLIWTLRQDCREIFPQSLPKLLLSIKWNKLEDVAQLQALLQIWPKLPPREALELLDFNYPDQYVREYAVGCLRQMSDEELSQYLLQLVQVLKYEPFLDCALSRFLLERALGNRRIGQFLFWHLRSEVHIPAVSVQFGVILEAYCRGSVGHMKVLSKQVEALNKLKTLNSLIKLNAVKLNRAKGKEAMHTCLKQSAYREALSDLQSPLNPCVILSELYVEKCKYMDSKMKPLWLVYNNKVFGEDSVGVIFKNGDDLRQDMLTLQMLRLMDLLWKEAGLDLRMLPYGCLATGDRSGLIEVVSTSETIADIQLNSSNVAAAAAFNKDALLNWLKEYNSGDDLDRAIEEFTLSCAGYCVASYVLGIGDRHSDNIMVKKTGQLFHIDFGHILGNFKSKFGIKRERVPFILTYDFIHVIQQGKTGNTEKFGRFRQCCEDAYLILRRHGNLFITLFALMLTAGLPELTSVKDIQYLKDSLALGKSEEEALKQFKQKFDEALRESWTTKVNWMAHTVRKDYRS

With `COC(=O)Nc1cc(C(F)(F)F)c(-c2nc(N3CCOCC3)c3cc(CN4CCN(S(C)(=O)=O)CC4)cn3n2)cn1` [RISOVALISIB], the inhibition entry in series [1], in series [3] and in series [5] was “Active” in each case. The IC50 (usually the concentration needed to halve the response being measured) in series [2] is 225 nM; in the series with SK-BR-3 it was less than 1000 nM; in the series on BT-474, less than 1000 nM; in the series on LoVo it was less than 1000 nM; in series [4], 17.1 nM; in the series on SJRH30, 1030 nM. The Activity result in series [6] and in series [7] was “Non-Toxic” throughout.

The values are drawn from ChEMBL document CHEMBL4732078 (Eur J Med Chem, 2021).
